Activity calls are given as the source filed them. The rule behind the calls is not given here.

Assay [1] addresses T1, Estrogen receptor beta (Homo sapiens, UniProt Q92731). As to the kind of experiment: Displacement of [3H]17-beta-estradiol from human recombinant full length ERbeta. A digest of the protocol:
(§1)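 Competitive ligand-binding assay with recombinant human ER-α or ER-β. Test compounds displace the labelled estrogen ligand, and IC50 is derived from the displacement curves.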

The target in assay [2] is T1, Estrogen receptor beta. Nature of the assay: Displacement of [3H]17-beta-estradiol from human recombinant full length ERbeta relative to estradiol. A digest of the protocol: (§2)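 Relative binding affinity is taken from the competitive binding IC50s against recombinant human ER-α or ER-β. RBA = 100 × IC50(E2)/IC50(compound).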
For the next assay, the species on record is Homo sapiens. As to the kind of experiment: Selectivity ratio of IC50 for human recombinant full length ERbeta to IC50 for human recombinant full length ERalpha.
For assay [3], the system named is MCF7. Nature of the assay: Up-regulation of pS2 gene expression in human MCF7 cells at 10 uM after 24 hrs by RT-PCR analysis. The format is functional, cell-based. Put shortly:
(§3)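 MCF-7 cells were treated 24 h with compounds at 10 µM. Steady-state mRNA levels were quantified by qPCR, with constitutive human β-actin mRNA as internal control, relative to untreated control.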

Assay [4] deals with T2, Estrogen receptor (Homo sapiens, UniProt P03372).
T2 sequence (P03372 whole entry): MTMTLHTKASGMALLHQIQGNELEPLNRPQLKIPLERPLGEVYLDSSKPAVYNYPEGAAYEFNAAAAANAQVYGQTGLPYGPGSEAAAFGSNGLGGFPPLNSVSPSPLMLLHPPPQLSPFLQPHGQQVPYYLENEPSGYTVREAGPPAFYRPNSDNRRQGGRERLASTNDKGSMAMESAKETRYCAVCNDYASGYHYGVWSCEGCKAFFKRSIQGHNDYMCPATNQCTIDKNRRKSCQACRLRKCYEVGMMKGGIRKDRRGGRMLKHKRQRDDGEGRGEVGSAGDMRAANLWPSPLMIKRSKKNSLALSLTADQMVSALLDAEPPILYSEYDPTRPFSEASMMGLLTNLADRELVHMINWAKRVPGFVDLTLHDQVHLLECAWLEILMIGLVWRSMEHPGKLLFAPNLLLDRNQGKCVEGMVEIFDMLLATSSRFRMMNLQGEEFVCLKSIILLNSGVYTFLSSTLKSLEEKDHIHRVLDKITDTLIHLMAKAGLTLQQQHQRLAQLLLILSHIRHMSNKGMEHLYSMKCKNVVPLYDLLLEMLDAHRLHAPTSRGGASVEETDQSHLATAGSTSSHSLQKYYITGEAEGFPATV
Nature of the assay: Displacement of [3H]17-beta-estradiol from human recombinant full length ERalpha. A digest of the protocol:
as §1

The subject of assay [5] is MCF7. As to the kind of experiment: Up-regulation of progesterone receptor gene expression in human MCF7 cells at 10 uM after 24 hrs by RT-PCR analysis. The format is functional, cell-based. A digest of the protocol: as §3
Assay [6] concerns MCF7. As to the kind of experiment: Down-regulation of ERalpha mRNA expression in human MCF7 cells at 10 uM after 24 hrs by SDS PAGE and immunoblot analysis. The settings on record: in the assay text read “protein” for “mRNA”. Format: functional, cell-based. Put shortly: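 MCF-7 cells were treated 24 h with 10 µM compounds, with 10 nM E2 as reference. Total protein extracts were run on SDS–PAGE and immunoblotted with anti-ER-α and anti-β-actin antibodies. ER-α protein was compared with control.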

Assay [7] has as its system MCF7. Nature of the assay: Down-regulation of ERalpha mRNA expression in human MCF7 cells at 10 uM after 24 hrs by RT-PCR analysis. The format is functional, cell-based. Put shortly:
as §3

The target in assay [8] is T3, Estrogen receptor (Homo sapiens) (UniProt P03372).
T3 sequence (whole entry): T2 sequence (P03372 whole entry)
Nature of the assay: Displacement of [3H]17-beta-estradiol from human recombinant full length ERalpha relative to estradiol. Put shortly: as §2

In assay [9] the target is T2, Estrogen receptor. Nature of the assay: Transactivation of human recombinant ERalpha expressed in african green monkey CV1 cells co-expressing ERE-Luc after 24 hrs by luciferase reporter gene assay. Format: cell-based, CV-1. Put shortly:
(§4)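 CV-1 cells were transfected with an ERE-Luc reporter plus a hER-α or hER-β expression vector. Cells were incubated 24 h with compounds, then lysed, and luciferase expression was measured. Data are mean ± SD (n = 3), and EC50 comes from the dose-response.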

Assay [10] has as its target T3, Estrogen receptor (Homo sapiens). As to the kind of experiment: Transactivation of human recombinant ERalpha expressed in african green monkey CV1 cells co-expressing ERE-Luc after 24 hrs by luciferase reporter gene assay in presence of ER antagonist ICI 182780. Format: functional, cell-based. The settings on record: CV-1.
The target of assay [11] is T1, Estrogen receptor beta. As to the kind of experiment: Transactivation of human recombinant ERbeta expressed in african green monkey CV1 cells co-expressing ERE-Luc after 24 hrs by luciferase reporter gene assay. The format is cell-based, CV-1. A digest of the protocol:
as §4

T1 sequence (Q92731 whole entry): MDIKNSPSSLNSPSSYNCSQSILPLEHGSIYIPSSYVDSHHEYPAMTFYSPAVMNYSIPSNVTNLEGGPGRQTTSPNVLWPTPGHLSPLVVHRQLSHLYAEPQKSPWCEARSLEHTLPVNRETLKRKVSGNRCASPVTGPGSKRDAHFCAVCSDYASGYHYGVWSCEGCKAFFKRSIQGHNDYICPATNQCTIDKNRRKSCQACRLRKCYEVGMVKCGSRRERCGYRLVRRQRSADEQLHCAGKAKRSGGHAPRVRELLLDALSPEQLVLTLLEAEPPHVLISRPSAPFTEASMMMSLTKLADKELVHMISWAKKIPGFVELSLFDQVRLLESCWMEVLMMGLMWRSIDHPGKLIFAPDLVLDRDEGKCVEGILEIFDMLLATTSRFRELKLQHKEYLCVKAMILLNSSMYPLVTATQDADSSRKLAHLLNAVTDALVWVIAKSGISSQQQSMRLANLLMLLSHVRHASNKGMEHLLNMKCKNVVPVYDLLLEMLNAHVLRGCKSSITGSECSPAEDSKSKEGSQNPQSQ

Consider `CC(C)=CCc1c([C@H]2CCc3ccc(O)cc3O2)cc(O)c(O)c1CC=C(C)C`, for which the half-inhibitory concentration (IC50) turned out to be 96 µM on Estrogen receptor beta [1] and 151 µM on Estrogen receptor [4]. For the same compound, the RBA was 0.007% on Estrogen receptor beta [2] and 0.004% in assay [8]. For the same compound, in the assay listed under Homo sapiens, the Ratio IC50 is 1.75. Also, the outcome in the assay with MCF7 [3], in the assay on MCF7 [5], in the assay with MCF7 [6] and in the assay with MCF7 [7] was Active.

For `COc1ccc(CCCc2ccc(O)cc2)c(O)c1` [BROUSSONIN A], the IC50 worked out at 1.8 µM on Estrogen receptor beta [1] and 8.1 µM at Estrogen receptor [4]. Besides, the values for the RBA (at Estrogen receptor beta [2]; in [8]) were 0.394% and 0.069%, respectively. The Ratio IC50 in the assay filed under Homo sapiens amounted to 5.71. In addition, the outcome with MCF7 [3], with MCF7 [5], in the assay on MCF7 [6] and in the assay on MCF7 [7] was Active. Also, the EC50 result at Estrogen receptor [9] (cv-1) was “Dose-dependent effect”; at Estrogen receptor [9] (read-out: EC50), 1.59 µM; at Estrogen receptor beta [11] (cv-1), “Dose-dependent effect”; at Estrogen receptor beta [11] (read-out: EC50), 0.53 µM. For the same compound, the outcome in assay [10] was inactive.

Regarding `CC(C)=CCc1c([C@H]2CCc3ccc(O)cc3O2)ccc(O)c1O` [KAZINOL U], the IC50 at Estrogen receptor beta [1] is 41.7 µM; at Estrogen receptor [4] it was 57.2 µM. For the same compound, the figures for the RBA (at Estrogen receptor beta [2]; in assay [8]) were 0.017% and 0.01%, respectively. Also, the Ratio IC50 in the assay filed under Homo sapiens came to 1.7. Besides, the outcome with MCF7 [3], in the assay with MCF7 [5], in the assay on MCF7 [6] and with MCF7 [7] was Active.

Consider `Oc1ccc([C@H]2CCc3ccc(O)cc3O2)cc1` [TUPICHINOL C], for which the results for the IC50 at Estrogen receptor beta [1] and at Estrogen receptor [4] were 14.7 µM and 26.2 µM, respectively. The RBA at Estrogen receptor beta [2] worked out at 0.048%; in [8], 0.021%. Further, in the assay filed under Homo sapiens, the Ratio IC50 was 2.29. Also, the outcome in the assay on MCF7 [3], with MCF7 [5], in the assay with MCF7 [6] and in the assay with MCF7 [7] was Active.

Values taken from ChEMBL document CHEMBL1158617, “New estrogenic compounds isolated from Broussonetia kazinoki” (Bioorg Med Chem Lett, 2010).
